Results taken from ChEMBL document CHEMBL5303300, “EUbOPEN Chemogenomics Library - Multiplex” (2023).
Where “and” joins values, the source holds several entries; their conditions need not be identical. Identical values can stand only once.

Tests used:
HEK-293T = experiment: Multiplex assay against HEK293T; type: toxicity, cell-based; conditions: human, number of replicates 2
Method in brief: (§1)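 Live cells were stained at seeding with Hoechst33342, BioTracker Green Microtubule Cytoskeleton Dye, MitoTracker Red and Annexin V Alexa Fluor 680, then imaged on a CQ1 microscope at 37°C and 5% CO2 after compound addition. CellPathfinder machine-learning gating split cells into Hoechst high-intensity objects or normal cells. Normal cells were split into healthy, pyknosed or fragmented nuclei, and pyknosed cells into mitotic or apoptotic. Tubulin, mitochondrial-mass and membrane-permeability phenotypes are per cents of healthy-nucleus cells.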

U2OS = experiment: Multiplex assay against U2OS; type: toxicity, cell-based; conditions: human, number of replicates 2; method in brief: as §1
[1] = 12 h, 1 µM, compound concentration 1 uM
[2] = 12 h, 10 µM, compound concentration 10 uM
[3] = 24 h, 1 µM, compound concentration 1 uM
[4] = 24 h, 10 µM, compound concentration 10 uM
[5] = 48 h, 1 µM, compound concentration 1 uM
[6] = 48 h, 10 µM, compound concentration 10 uM

Q: Which “Population Apoptotic (%)” value (HEK-293T; [1]) does the source give for `COc1cc(OC)cc(C(=O)NNC(=O)Nc2cccc3ccccc23)c1` here?
A: The value was 42% and 53%.

Q: And the “Population Fragmented Nuclei (%)” value (HEK-293T; [1])?
A: Its value is 2% and 1%.

Q: And the “Population Healthy Nuclei (%)” value (HEK-293T; [1])?
A: Its value is 86% and 85%.

Q: What about the “Population Hoechst High Intensity Objects (%)” value (HEK-293T; [1]) of the same molecule?
A: Its value is 4%.

Q: And the “Population Membrane Permeable-Phenotype (%)” value (HEK-293T; [1])?
A: Its value is 1% and 2%.

Q: And the “Population Mitochondria Different-Phenotype (%)” value (HEK-293T; [1])?
A: The value was 14% and 16%.

Q: What about the “Population Mitotic Cells (%)” value (HEK-293T; [1]) of the same molecule?
A: Its value is 57% and 46%.

Q: And the “Population Normal (%)” value (HEK-293T; [1])?
A: The value was 95%.

Q: What about the “Population Pyknosed Nuclei (%)” value (HEK-293T; [1]) of the same molecule?
A: The value was 10% and 13%.

Q: And the “Population Tubulin-Different-Phenotype (%)” value (HEK-293T; [1])?
A: The value was 43% and 47%.

Q: And the “Total Cell Count” value (HEK-293T; [1])?
A: The value was 709 and 572.

Q: And the “Population Apoptotic (%)” value (HEK-293T; [2])?
A: The value was 42% and 34%.

Q: What about the “Population Fragmented Nuclei (%)” value (HEK-293T; [2]) of the same molecule?
A: The value was 3%.

Q: What about the “Population Healthy Nuclei (%)” value (HEK-293T; [2]) of the same molecule?
A: Its value is 84% and 83%.

Q: And the “Population Hoechst High Intensity Objects (%)” value (HEK-293T; [2])?
A: The value was 6% and 4%.

Q: What about the “Population Membrane Permeable-Phenotype (%)” value (HEK-293T; [2]) of the same molecule?
A: The value was 5% and 4%.

Q: What about the “Population Mitochondria Different-Phenotype (%)” value (HEK-293T; [2]) of the same molecule?
A: Its value is 15% and 12%.

Q: What about the “Population Mitotic Cells (%)” value (HEK-293T; [2]) of the same molecule?
A: The value was 57% and 65%.

Q: And the “Population Normal (%)” value (HEK-293T; [2])?
A: Its value is 93% and 95%.

Q: And the “Population Pyknosed Nuclei (%)” value (HEK-293T; [2])?
A: Its value is 12% and 13%.

Q: And the “Population Tubulin-Different-Phenotype (%)” value (HEK-293T; [2])?
A: Its value is 60% and 46%.

Q: What about the “Total Cell Count” value (HEK-293T; [2]) of the same molecule?
A: Its value is 571 and 696.

Q: And the “Population Apoptotic (%)” value (HEK-293T; [3])?
A: Its value is 25% and 34%.

Q: What about the “Population Fragmented Nuclei (%)” value (HEK-293T; [3]) of the same molecule?
A: The value was 3%.

Q: What about the “Population Healthy Nuclei (%)” value (HEK-293T; [3]) of the same molecule?
A: Its value is 90% and 89%.

Q: And the “Population Hoechst High Intensity Objects (%)” value (HEK-293T; [3])?
A: The value was 8% and 6%.

Q: And the “Population Membrane Permeable-Phenotype (%)” value (HEK-293T; [3])?
A: Its value is 2%.

Q: And the “Population Mitochondria Different-Phenotype (%)” value (HEK-293T; [3])?
A: Its value is 4%.

Q: And the “Population Mitotic Cells (%)” value (HEK-293T; [3])?
A: Its value is 74% and 65%.

Q: And the “Population Normal (%)” value (HEK-293T; [3])?
A: The value was 91% and 93%.

Q: And the “Population Pyknosed Nuclei (%)” value (HEK-293T; [3])?
A: The value was 5% and 6%.

Q: What about the “Population Tubulin-Different-Phenotype (%)” value (HEK-293T; [3]) of the same molecule?
A: Its value is 28% and 29%.

Q: And the “Total Cell Count” value (HEK-293T; [3])?
A: Its value is 1130 and 899.

Q: What about the “Population Apoptotic (%)” value (HEK-293T; [4]) of the same molecule?
A: The value was 36% and 29%.

Q: And the “Population Fragmented Nuclei (%)” value (HEK-293T; [4])?
A: Its value is 4% and 6%.

Q: And the “Population Healthy Nuclei (%)” value (HEK-293T; [4])?
A: Its value is 84% and 86%.

Q: What about the “Population Hoechst High Intensity Objects (%)” value (HEK-293T; [4]) of the same molecule?
A: Its value is 6% and 4%.

Q: And the “Population Membrane Permeable-Phenotype (%)” value (HEK-293T; [4])?
A: Its value is 4% and 3%.

Q: And the “Population Mitochondria Different-Phenotype (%)” value (HEK-293T; [4])?
A: The value was 9% and 4%.

Q: And the “Population Mitotic Cells (%)” value (HEK-293T; [4])?
A: The value was 63% and 70%.

Q: And the “Population Normal (%)” value (HEK-293T; [4])?
A: Its value is 93% and 95%.

Q: And the “Population Pyknosed Nuclei (%)” value (HEK-293T; [4])?
A: Its value is 11% and 6%.

Q: And the “Population Tubulin-Different-Phenotype (%)” value (HEK-293T; [4])?
A: Its value is 50% and 27%.

Q: What about the “Total Cell Count” value (HEK-293T; [4]) of the same molecule?
A: The value was 700 and 1003.

Q: And the “Population Apoptotic (%)” value (HEK-293T; [5])?
A: The value was 8% and 15%.

Q: What about the “Population Fragmented Nuclei (%)” value (HEK-293T; [5]) of the same molecule?
A: Its value is 12% and 9%.

Q: What about the “Population Healthy Nuclei (%)” value (HEK-293T; [5]) of the same molecule?
A: The value was 84% and 87%.

Q: And the “Population Hoechst High Intensity Objects (%)” value (HEK-293T; [5])?
A: Its value is 9%.

Q: And the “Population Membrane Permeable-Phenotype (%)” value (HEK-293T; [5])?
A: Its value is 4%.

Q: What about the “Population Mitochondria Different-Phenotype (%)” value (HEK-293T; [5]) of the same molecule?
A: Its value is 0%.

Q: And the “Population Mitotic Cells (%)” value (HEK-293T; [5])?
A: The value was 91% and 84%.

Q: And the “Population Normal (%)” value (HEK-293T; [5])?
A: Its value is 91% and 90%.

Q: And the “Population Pyknosed Nuclei (%)” value (HEK-293T; [5])?
A: The value was 3% and 2%.

Q: And the “Population Tubulin-Different-Phenotype (%)” value (HEK-293T; [5])?
A: Its value is 11% and 16%.

Q: And the “Total Cell Count” value (HEK-293T; [5])?
A: Its value is 2889 and 1933.

Q: And the “Population Apoptotic (%)” value (HEK-293T; [6])?
A: The value was 8% and 17%.

Q: What about the “Population Fragmented Nuclei (%)” value (HEK-293T; [6]) of the same molecule?
A: The value was 10% and 12%.

Q: And the “Population Healthy Nuclei (%)” value (HEK-293T; [6])?
A: The value was 82% and 84%.

Q: What about the “Population Hoechst High Intensity Objects (%)” value (HEK-293T; [6]) of the same molecule?
A: The value was 6% and 8%.

Q: And the “Population Membrane Permeable-Phenotype (%)” value (HEK-293T; [6])?
A: Its value is 4% and 5%.

Q: What about the “Population Mitochondria Different-Phenotype (%)” value (HEK-293T; [6]) of the same molecule?
A: The value was 3% and 0%.

Q: What about the “Population Mitotic Cells (%)” value (HEK-293T; [6]) of the same molecule?
A: Its value is 91% and 82%.

Q: What about the “Population Normal (%)” value (HEK-293T; [6]) of the same molecule?
A: Its value is 93% and 91%.

Q: And the “Population Pyknosed Nuclei (%)” value (HEK-293T; [6])?
A: The value was 6% and 3%.

Q: And the “Population Tubulin-Different-Phenotype (%)” value (HEK-293T; [6])?
A: The value was 30% and 17%.

Q: And the “Total Cell Count” value (HEK-293T; [6])?
A: The value was 1120 and 2017.

Q: What about the “Population Apoptotic (%)” value (U2OS; [1]) of the same molecule?
A: The value was 66% and 60%.

Q: What about the “Population Healthy Nuclei (%)” value (U2OS; [1]) of the same molecule?
A: Its value is 65% and 85%.

Q: And the “Population Hoechst High Intensity Objects (%)” value (U2OS; [1])?
A: The value was 0%.

Q: And the “Population Membrane Permeable-Phenotype (%)” value (U2OS; [1])?
A: Its value is 7% and 3%.

Q: What about the “Population Mitochondria Different-Phenotype (%)” value (U2OS; [1]) of the same molecule?
A: The value was 0%.

Q: And the “Population Mitotic Cells (%)” value (U2OS; [1])?
A: Its value is 33% and 39%.

Q: And the “Population Normal (%)” value (U2OS; [1])?
A: The value was 100%.

Q: And the “Population Pyknosed Nuclei (%)” value (U2OS; [1])?
A: Its value is 15% and 11%.

Q: And the “Population Tubulin-Different-Phenotype (%)” value (U2OS; [1])?
A: Its value is 53% and 88%.

Q: What about the “Population Healthy Nuclei (%)” value (U2OS; [2]) of the same molecule?
A: Its value is 80% and 64%.

Q: What about the “Population Hoechst High Intensity Objects (%)” value (U2OS; [2]) of the same molecule?
A: The value was 0%.

Q: What about the “Population Membrane Permeable-Phenotype (%)” value (U2OS; [2]) of the same molecule?
A: Its value is 0% and 5%.

Q: What about the “Population Mitochondria Different-Phenotype (%)” value (U2OS; [2]) of the same molecule?
A: The value was 0%.

Q: What about the “Population Mitotic Cells (%)” value (U2OS; [2]) of the same molecule?
A: Its value is 57% and 90%.

Q: What about the “Population Normal (%)” value (U2OS; [2]) of the same molecule?
A: The value was 100%.

Q: And the “Population Pyknosed Nuclei (%)” value (U2OS; [2])?
A: Its value is 15% and 19%.

Q: What about the “Population Tubulin-Different-Phenotype (%)” value (U2OS; [2]) of the same molecule?
A: The value was 71% and 38%.

Q: And the “Population Apoptotic (%)” value (U2OS; [3])?
A: The value was 51% and 100%.

Q: What about the “Population Fragmented Nuclei (%)” value (U2OS; [3]) of the same molecule?
A: The value was 4% and 12%.

Q: And the “Population Healthy Nuclei (%)” value (U2OS; [3])?
A: The value was 83% and 79%.

Q: What about the “Population Hoechst High Intensity Objects (%)” value (U2OS; [3]) of the same molecule?
A: Its value is 0%.

Q: What about the “Population Membrane Permeable-Phenotype (%)” value (U2OS; [3]) of the same molecule?
A: Its value is 2% and 0%.

Q: What about the “Population Mitochondria Different-Phenotype (%)” value (U2OS; [3]) of the same molecule?
A: Its value is 0%.

Q: And the “Population Normal (%)” value (U2OS; [3])?
A: The value was 99% and 100%.

Q: What about the “Population Pyknosed Nuclei (%)” value (U2OS; [3]) of the same molecule?
A: Its value is 11% and 8%.

Q: What about the “Population Tubulin-Different-Phenotype (%)” value (U2OS; [3]) of the same molecule?
A: The value was 89% and 36%.
